Reference: ChEMBL document CHEMBL4184148 (Bioorg Med Chem Lett, 2017)

Assays:
[1] = biological target: Serine/threonine-protein kinase pim-3 (Homo sapiens) (UniProt Q86V86); assay: Binding affinity to wild-type human partial length PIM3 (G16 to A317 residues) expressed in Escherichia coli BL21 at 1 uM by Kinomescan method relative to control
[2] = tested on: Tyrosine-protein kinase ABL1 (Homo sapiens), P00519 [T315I]; assay: Binding affinity to human non-phosphorylated ABL1 T315I mutant (S229 to K512 residues) expressed in HEK293 cells at 1 uM by Kinomescan method relative to control; assay type: cell-based
[3] = biological target: Testis-specific serine/threonine-protein kinase 3 (Homo sapiens) (UniProt Q96PN8); assay: Binding affinity to wild-type human full length TSSK3 (M1 to T268 residues) expressed in HEK293 cells at 1 uM by Kinomescan method relative to control; assay type: cell-based
Outline: (§1)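 Kinome-wide competition binding panel run by an outside provider, with each compound tested at a single concentration. Activity is read against the kinase panel.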

[4] = biological target: Ribosomal protein S6 kinase alpha-2 (Homo sapiens) (UniProt Q15349); assay: Binding affinity to wild-type human partial length N-terminal RSK2 kinase domain 1 (M1 to D394 residues) expressed in HEK293 cells at 1 uM by Kinomescan method relative to control; assay type: cell-based
[5] = biological target: TGF-beta receptor type-1 (Homo sapiens) (UniProt P36897); assay: Binding affinity to wild-type human partial length TGFBR1 (D179 to M503 residues) expressed in Escherichia coli BL21 at 1 uM by Kinomescan method relative to control
TGF-beta receptor type-1 (Homo sapiens), sequence (P36897 whole entry, the tested form may be a part): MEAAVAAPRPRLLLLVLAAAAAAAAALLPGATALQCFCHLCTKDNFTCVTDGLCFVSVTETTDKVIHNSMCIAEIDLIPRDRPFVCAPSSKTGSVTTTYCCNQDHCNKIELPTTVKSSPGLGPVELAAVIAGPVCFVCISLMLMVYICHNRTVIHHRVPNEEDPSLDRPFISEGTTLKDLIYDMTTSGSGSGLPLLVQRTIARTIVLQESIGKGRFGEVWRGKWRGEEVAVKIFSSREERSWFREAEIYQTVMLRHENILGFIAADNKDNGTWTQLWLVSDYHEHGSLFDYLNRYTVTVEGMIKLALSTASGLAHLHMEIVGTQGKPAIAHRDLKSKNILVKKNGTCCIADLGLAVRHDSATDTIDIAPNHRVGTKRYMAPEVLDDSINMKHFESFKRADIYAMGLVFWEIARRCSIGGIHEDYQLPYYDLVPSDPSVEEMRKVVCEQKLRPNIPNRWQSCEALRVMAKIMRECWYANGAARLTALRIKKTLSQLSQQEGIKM

[6] = tested on: Tyrosine-protein kinase ABL1 (Homo sapiens), P00519 [T315I]; assay: Binding affinity to human phosphorylated ABL1 T315I mutant (S229 to K512 residues) expressed in HEK293 cells at 1 uM by Kinomescan method relative to control; assay type: cell-based
[7] = biological target: RAF proto-oncogene serine/threonine-protein kinase (Homo sapiens) (UniProt P04049); assay: Binding affinity to wild-type human partial length RAF1 (I330 to T640 residues) expressed in Escherichia coli BL21 at 1 uM by Kinomescan method relative to control
RAF proto-oncogene serine/threonine-protein kinase (Homo sapiens), sequence (P04049 whole entry, the tested form may be a part): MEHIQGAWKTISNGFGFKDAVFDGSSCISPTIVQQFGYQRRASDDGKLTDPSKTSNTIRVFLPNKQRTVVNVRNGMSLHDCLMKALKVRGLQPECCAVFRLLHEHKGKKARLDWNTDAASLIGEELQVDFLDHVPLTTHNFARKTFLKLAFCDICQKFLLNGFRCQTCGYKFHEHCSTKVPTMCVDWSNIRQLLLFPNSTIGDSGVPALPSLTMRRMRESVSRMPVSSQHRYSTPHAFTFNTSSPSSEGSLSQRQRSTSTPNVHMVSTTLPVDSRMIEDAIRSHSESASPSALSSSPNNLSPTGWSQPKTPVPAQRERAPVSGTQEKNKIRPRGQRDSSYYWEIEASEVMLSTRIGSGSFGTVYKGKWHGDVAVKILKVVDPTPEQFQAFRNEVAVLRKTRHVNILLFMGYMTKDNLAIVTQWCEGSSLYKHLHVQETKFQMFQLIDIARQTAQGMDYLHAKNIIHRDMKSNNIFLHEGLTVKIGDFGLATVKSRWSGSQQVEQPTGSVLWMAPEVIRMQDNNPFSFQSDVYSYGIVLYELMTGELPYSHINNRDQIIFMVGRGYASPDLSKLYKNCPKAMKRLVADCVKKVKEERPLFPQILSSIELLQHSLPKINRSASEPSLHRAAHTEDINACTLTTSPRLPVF

[8] = biological target: G protein-coupled receptor kinase 3 (Homo sapiens) (UniProt P35626); assay: Binding affinity to wild-type human full length GRK3 (M1 to L688 residues) expressed in HEK293 cells at 1 uM by Kinomescan method relative to control; assay type: cell-based
G protein-coupled receptor kinase 3 (Homo sapiens), sequence (P35626 whole entry, the tested form may be a part): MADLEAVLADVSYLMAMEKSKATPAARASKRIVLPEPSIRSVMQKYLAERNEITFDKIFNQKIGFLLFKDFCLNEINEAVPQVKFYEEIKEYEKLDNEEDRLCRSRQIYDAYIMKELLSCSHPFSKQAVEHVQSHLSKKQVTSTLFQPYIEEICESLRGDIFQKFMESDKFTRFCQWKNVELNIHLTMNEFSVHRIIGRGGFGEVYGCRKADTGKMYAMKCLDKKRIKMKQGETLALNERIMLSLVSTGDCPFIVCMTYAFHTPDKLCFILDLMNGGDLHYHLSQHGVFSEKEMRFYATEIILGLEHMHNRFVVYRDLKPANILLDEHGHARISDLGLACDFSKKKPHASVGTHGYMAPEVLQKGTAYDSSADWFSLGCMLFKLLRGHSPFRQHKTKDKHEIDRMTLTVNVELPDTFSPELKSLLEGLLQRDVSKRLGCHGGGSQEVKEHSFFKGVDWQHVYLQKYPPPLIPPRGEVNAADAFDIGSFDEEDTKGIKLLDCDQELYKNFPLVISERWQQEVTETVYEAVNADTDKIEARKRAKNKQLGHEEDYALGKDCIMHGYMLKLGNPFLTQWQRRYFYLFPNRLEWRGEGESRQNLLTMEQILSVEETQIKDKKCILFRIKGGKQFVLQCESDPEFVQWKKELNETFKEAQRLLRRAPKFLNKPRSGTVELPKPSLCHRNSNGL
Outline: (§2)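 Run as one kinome-wide competition binding panel with each compound at a single fixed concentration. Results were plotted as a kinome-wide selectivity map.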

[9] = biological target: Epidermal growth factor receptor (Homo sapiens) (UniProt P00533); assay: Binding affinity to human partial length EGFR E746-A750del mutant expressed in Escherichia coli BL21 at 1 uM by Kinomescan method relative to control
[10] = biological target: Mitogen-activated protein kinase 11 (Homo sapiens) (UniProt Q15759); assay: Binding affinity to wild-type human full length p38-beta (M1 to Q364 residues) expressed in Escherichia coli BL21 at 1 uM by Kinomescan method relative to control; outline: as §1
[11] = biological target: Cyclin-dependent kinase 9 (Homo sapiens) (UniProt P50750); assay: Binding affinity to wild-type human full length CDK9 (M1 to F372 residues) expressed in Escherichia coli BL21 at 1 uM by Kinomescan method relative to control; outline: as §2
Cyclin-dependent kinase 9 (Homo sapiens), sequence (P50750 whole entry, the tested form may be a part): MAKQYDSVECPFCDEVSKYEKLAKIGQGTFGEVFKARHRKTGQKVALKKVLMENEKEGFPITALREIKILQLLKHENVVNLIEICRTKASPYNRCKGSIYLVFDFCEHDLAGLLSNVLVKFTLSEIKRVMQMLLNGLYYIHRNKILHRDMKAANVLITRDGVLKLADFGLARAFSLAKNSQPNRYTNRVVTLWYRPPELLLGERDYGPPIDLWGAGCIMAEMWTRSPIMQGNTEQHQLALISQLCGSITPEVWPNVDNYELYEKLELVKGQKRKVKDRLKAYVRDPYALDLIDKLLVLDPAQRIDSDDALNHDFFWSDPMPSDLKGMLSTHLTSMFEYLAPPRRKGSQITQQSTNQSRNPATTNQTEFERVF

[12] = biological target: Mitogen-activated protein kinase 8 (Homo sapiens) (UniProt P45983); assay: Binding affinity to wild-type human full length JNK1 (M1 to Q384 residues) expressed in HEK293 cells at 1 uM by Kinomescan method relative to control; assay type: cell-based; outline: as §2
[13] = biological target: Calcium/calmodulin-dependent protein kinase type 1D (Homo sapiens) (UniProt Q8IU85); assay: Binding affinity to wild-type human partial length CAMK1D (M1 to K299 residues) expressed in Escherichia coli BL21 at 1 uM by Kinomescan method relative to control
[14] = biological target: Mitogen-activated protein kinase kinase kinase 6 (Homo sapiens) (UniProt O95382); assay: Binding affinity to wild-type human partial length ASK2 (M278 to R972 residues) expressed in HEK293 cells at 1 uM by Kinomescan method relative to control; assay type: cell-based; outline: as §1
[15] = biological target: Tyrosine-protein kinase ZAP-70 (Homo sapiens) (UniProt P43403); assay: Binding affinity to wild-type human partial length ZAP70 (D20 to G299 residues) expressed in HEK293 cells at 1 uM by Kinomescan method relative to control; assay type: cell-based
Tyrosine-protein kinase ZAP-70 (Homo sapiens), sequence (P43403 whole entry, the tested form may be a part): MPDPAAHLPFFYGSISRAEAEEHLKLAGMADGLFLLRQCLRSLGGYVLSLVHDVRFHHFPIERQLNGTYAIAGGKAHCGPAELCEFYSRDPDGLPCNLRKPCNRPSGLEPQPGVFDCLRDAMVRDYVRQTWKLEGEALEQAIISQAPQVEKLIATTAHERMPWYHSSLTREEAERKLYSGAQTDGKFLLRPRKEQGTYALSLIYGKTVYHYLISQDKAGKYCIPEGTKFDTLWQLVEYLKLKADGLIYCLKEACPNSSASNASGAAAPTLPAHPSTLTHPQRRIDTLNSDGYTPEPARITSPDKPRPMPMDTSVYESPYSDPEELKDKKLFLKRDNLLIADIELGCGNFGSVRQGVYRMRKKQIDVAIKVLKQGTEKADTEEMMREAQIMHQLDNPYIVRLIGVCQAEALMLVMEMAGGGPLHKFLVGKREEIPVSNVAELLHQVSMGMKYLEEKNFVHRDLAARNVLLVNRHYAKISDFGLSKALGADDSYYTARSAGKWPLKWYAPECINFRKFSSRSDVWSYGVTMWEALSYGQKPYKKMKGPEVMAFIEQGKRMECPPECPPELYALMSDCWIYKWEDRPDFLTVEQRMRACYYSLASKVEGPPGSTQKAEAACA

[16] = biological target: Dual specificity protein kinase TTK (Homo sapiens) (UniProt P33981); assay: Binding affinity to wild-type human partial length TTK (N505 to V798 residues) expressed in Escherichia coli BL21 at 1 uM by Kinomescan method relative to control
[17] = biological target: Macrophage colony-stimulating factor 1 receptor (Homo sapiens) (UniProt P07333); assay: Binding affinity to wild-type human partial length autoinhibited CSF1R (Y538 to S939 residues) expressed in HEK293 cells at 1 uM by Kinomescan method relative to control; assay type: cell-based; parameters: scale not given: the % may be the effect or the level left
[18] = biological target: Rho-associated protein kinase 2 (Homo sapiens) (UniProt O75116); assay: Binding affinity to wild-type human partial length ROCK2 (M1 to T431 residues) expressed in HEK293 cells at 1 uM by Kinomescan method relative to control; assay type: cell-based
Rho-associated protein kinase 2 (Homo sapiens), sequence (O75116 whole entry, looked up, the tested form may be a part): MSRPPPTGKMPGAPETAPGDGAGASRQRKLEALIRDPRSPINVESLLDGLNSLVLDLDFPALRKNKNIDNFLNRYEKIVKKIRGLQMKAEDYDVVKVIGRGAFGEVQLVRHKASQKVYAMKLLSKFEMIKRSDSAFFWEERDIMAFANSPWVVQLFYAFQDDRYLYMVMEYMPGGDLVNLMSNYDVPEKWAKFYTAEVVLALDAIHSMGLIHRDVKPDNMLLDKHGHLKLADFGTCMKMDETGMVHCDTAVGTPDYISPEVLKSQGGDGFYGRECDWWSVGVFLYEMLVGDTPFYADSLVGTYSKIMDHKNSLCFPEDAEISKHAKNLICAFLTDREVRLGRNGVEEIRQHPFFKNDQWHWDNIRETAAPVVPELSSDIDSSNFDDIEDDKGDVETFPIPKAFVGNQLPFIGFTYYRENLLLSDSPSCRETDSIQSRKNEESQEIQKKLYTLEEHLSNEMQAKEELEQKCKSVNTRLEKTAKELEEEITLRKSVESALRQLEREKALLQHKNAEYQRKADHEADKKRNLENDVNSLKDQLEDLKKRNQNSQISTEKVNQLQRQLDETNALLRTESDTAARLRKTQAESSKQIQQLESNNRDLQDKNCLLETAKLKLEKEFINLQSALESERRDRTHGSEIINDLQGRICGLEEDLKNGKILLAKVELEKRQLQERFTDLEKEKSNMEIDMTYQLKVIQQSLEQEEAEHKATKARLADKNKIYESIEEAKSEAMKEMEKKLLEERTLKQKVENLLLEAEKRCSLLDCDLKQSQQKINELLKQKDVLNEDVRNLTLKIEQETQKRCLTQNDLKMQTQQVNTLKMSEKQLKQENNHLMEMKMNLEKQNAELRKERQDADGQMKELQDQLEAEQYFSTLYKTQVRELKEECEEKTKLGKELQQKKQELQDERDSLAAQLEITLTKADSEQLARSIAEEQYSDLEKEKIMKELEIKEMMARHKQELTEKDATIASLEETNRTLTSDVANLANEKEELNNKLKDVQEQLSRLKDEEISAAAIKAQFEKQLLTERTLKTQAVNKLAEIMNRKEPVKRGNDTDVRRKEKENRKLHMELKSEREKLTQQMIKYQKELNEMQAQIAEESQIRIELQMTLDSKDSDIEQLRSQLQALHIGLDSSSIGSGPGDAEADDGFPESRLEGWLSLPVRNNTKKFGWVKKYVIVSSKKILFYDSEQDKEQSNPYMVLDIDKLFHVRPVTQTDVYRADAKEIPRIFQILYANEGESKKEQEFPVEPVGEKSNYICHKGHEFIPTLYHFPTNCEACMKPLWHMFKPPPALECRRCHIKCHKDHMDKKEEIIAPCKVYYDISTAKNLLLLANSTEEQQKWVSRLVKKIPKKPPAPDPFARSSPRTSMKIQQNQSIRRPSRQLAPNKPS

[19] = biological target: Tyrosine-protein kinase CSK (Homo sapiens) (UniProt P41240); assay: Binding affinity to wild-type human full length CSK (M1 to L450 residues) expressed in Escherichia coli BL21 at 1 uM by Kinomescan method relative to control; outline: as §2
[20] = biological target: Mast/stem cell growth factor receptor Kit (Homo sapiens) (UniProt P10721); assay: Binding affinity to wild-type human partial length autoinhibited KIT (Y545 to D952 residues) expressed in HEK293 cells at 1 uM by Kinomescan method relative to control; assay type: cell-based; parameters: scale not given: the % may be the effect or the level left
[21] = biological target: Mitogen-activated protein kinase kinase kinase kinase 3 (Homo sapiens) (UniProt Q8IVH8); assay: Binding affinity to wild-type human partial length MAP4K3 (M1 to D301 residues) expressed in Escherichia coli BL21 at 1 uM by Kinomescan method relative to control
[22] = biological target: Cyclin-dependent kinase 15 (Homo sapiens) (UniProt Q96Q40); assay: Binding affinity to wild-type human full length PFTAIRE2 (M1 to W384 residues) expressed in Escherichia coli BL21 at 1 uM by Kinomescan method relative to control; outline: as §1
Cyclin-dependent kinase 15 (Homo sapiens), sequence (Q96Q40 whole entry, the tested form may be a part): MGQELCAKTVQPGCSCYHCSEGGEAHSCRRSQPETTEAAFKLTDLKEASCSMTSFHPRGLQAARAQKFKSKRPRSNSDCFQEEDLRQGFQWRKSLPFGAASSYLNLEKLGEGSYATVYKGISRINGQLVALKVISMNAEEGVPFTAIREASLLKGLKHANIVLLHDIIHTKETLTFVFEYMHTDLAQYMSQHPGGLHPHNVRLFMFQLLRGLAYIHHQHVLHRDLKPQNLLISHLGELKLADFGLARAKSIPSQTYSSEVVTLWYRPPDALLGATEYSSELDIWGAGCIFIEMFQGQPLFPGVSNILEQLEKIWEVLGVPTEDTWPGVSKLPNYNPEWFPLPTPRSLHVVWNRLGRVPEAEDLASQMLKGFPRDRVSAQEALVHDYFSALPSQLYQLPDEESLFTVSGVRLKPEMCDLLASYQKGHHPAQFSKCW

[23] = tested on: Epidermal growth factor receptor (Homo sapiens), P00533 [UNDEFINED MUTATION]; assay: Binding affinity to human partial length EGFR L747-E749del/A750P mutant expressed in Escherichia coli BL21 at 1 uM by Kinomescan method relative to control
[24] = tested on: Mast/stem cell growth factor receptor Kit (Homo sapiens), P10721 [D816H]; assay: Binding affinity to human partial length KIT D816H mutant (I571 to D952 residues) expressed in HEK293 cells at 1 uM by Kinomescan method relative to control; assay type: cell-based
[25] = biological target: Ephrin type-A receptor 2 (Homo sapiens) (UniProt P29317); assay: Binding affinity to wild-type human partial length EPHA2 (T593 to V891 residues) expressed in Escherichia coli BL21 at 1 uM by Kinomescan method relative to control
[26] = biological target: Serine/threonine-protein kinase Nek1 (Homo sapiens) (UniProt Q96PY6); assay: Binding affinity to wild-type human partial length NEK1 (M1 to K278 residues) expressed in Escherichia coli BL21 at 1 uM by Kinomescan method relative to control

SMILES | Activity [1] | Activity [2] | Activity [3] | Activity [4] | Activity [5] | Activity [6] | Activity [7] | Activity [8] | Activity [9] | Activity [10] | Activity [11] | Activity [12] | Activity [13] | Activity [14] | Activity [15] | Activity [16] | Activity [17] | Activity [18] | Activity [19] | Activity [20] | further results
CCC(=O)Nc1ccc(C(=O)Nc2ccc(Nc3ncc4c(n3)N(C)c3ccc(C)cc3C(=O)N4C)cc2)cc1 | 82% | 81% | 59% | 66% | 97% | 100% | 96% | 70% | 91% | 100% | 97% | 75% | 88% | 89% | 95% | 87% | 65% | 78% | 93% | 90% | Activity [21]: 79%; Activity [22]: 100%; Activity [23]: 48%; Activity [24]: 72%; Activity [25]: 96%; Activity [26]: 100%
C=CC(=O)Nc1ccc(C(=O)Nc2ccc(Nc3ncc4c(n3)N(C)c3ccc(C)cc3C(=O)N4C)cc2)cc1 | 100% | 100% | 100% | 82% | 89% | 99% | 88% | 100% | 100% | 89% | 97% | 85% | 100% | 83% | 97% | 86% | 100% | 100% | 84% | 96% | Activity [21]: 97%; Activity [22]: 99%; Activity [23]: 76%; Activity [24]: 83%; Activity [25]: 93%; Activity [26]: 94%
